The source of these data is ChEMBL document CHEMBL1125826, “Synthesis and biological activity of 5-amino- and 5-hydroxyquinolones, and the overwhelming influence of the remote N1-substituent in determining the structure-activity relationship” (1991).

Format in all cases: functional
Assay [1] concerns the target DNA gyrase (Escherichia coli) (UniProt P0AES6+P0AES4). In words: Minimum inhibitory concentration against Escherichia coli DNA-gyrase in supercoiling assay.
Another assay has as its system Enterobacter cloacae. In words: Antibacterial activity was determined against gram negative organism, Enterobacter cloacae MA2646. Particulars: Enterobacter cloacae; read-out: MIC.
Assay [2] has as its system Escherichia coli. In words: Antibacterial activity was determined against gram negative organism, Escherichia coli vogel. Conditions: Escherichia coli; read-out: MIC. Put shortly: (§1)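 MIC (µg/mL) by standard microtitration against a panel of 10 Gram-positive and Gram-negative organisms; values averaged from multiple experiments.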
The subject of assay [3] is Escherichia coli. In words: The in vivo potency was determined in female charles river CD-1 mice infected with Escherichia coli after peroral administration. Particulars: Escherichia coli, po; read-out: PD50. Put shortly:
(§2)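 Acute lethal systemic infection in female CD-1 mice, 16 mice per route; single dose given orally by gavage at the time of challenge; median protective dose (PD50, mg/kg) determined.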

Assay [4] concerns Escherichia coli. In words: The in vivo potency was determined in female charles river CD-1 mice infected with Escherichia coli after sc administration. Conditions: Escherichia coli, sc; read-out: PD50. The procedure, abridged: (§3)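 Acute lethal systemic infection in female CD-1 mice, 16 mice per route; single subcutaneous dose given at the time of challenge; median protective dose (PD50, mg/kg) determined.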

For assay [5], the system named is Bacteria. Kind of assay: MIC ratio measured as the mean MICs of gram-negative bacteria. The procedure, abridged: (§4)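 Geometric mean of the microtitration MICs (µg/mL) over the Gram-negative organisms, and separately over the Gram-positive organisms, of the 10-strain panel; individual MICs averaged from multiple experiments.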
Assay [6] concerns Bacteria. In words: MIC ratio measured as the mean MICs of gram-positive bacteria. Put shortly: as §4
The test system of another assay is Klebsiella pneumoniae. In words: Antibacterial activity was determined against gram negative organism, Klebsiella pneumoniae MGH-2. Conditions: Klebsiella pneumoniae; read-out: MIC. Put shortly: as §1
Assay [7] has as its system Streptococcus pyogenes. In words: The in vivo potency was determined in female charles river CD-1 mice infected with Streptococcus pyogenes after peroral administration. Conditions: Streptococcus pyogenes, po; read-out: PD50. Put shortly:
as §2

In assay [8] the test system is Streptococcus pyogenes. In words: The in vivo potency was determined in female charles river CD-1 mice infected with Streptococcus pyogenes after sc administration. Conditions: Streptococcus pyogenes, sc; read-out: PD50. The procedure, abridged:
as §3

A further assay relates to Pseudomonas aeruginosa. In words: Antibacterial activity was determined against gram negative organism, Pseudomonas aeruginosa UI-18. Particulars: Pseudomonas aeruginosa; read-out: MIC. The procedure, abridged:
as §1

For assay [9], the system named is Bacteria. In words: Antibacterial activity was determined against gram negative organism, Providencia rettgeri. M1771. Particulars: Bacteria; read-out: MIC. Put shortly:
as §1

The subject of assay [10] is Staphylococcus aureus. In words: Antibacterial activity was determined against gram positive organism, Staphylococcus aureus H228. Conditions: Staphylococcus aureus; read-out: MIC. The procedure, abridged: as §1
In the next assay the test system is Streptococcus pneumoniae. Kind of assay: Antibacterial activity was determined against gram positive organism, Streptococcus pneumoniae SV-1. Conditions: Streptococcus pneumoniae; read-out: MIC. The procedure, abridged: as §1
In another assay the test system is Enterococcus faecalis. In words: Antibacterial activity was determined against gram positive organism, Streptococcus faecalis MGH-2. Conditions: Enterococcus faecalis; read-out: MIC. Put shortly: as §1
Assay [11] deals with Staphylococcus aureus. Kind of assay: Antibacterial activity was determined against gram positive organism, Staphylococcus aureus UC76. Particulars: Staphylococcus aureus; read-out: MIC. The procedure, abridged: as §1
Assay [12] deals with Streptococcus pyogenes. In words: Antibacterial activity was determined against gram positive organism, Streptococcus pyogenes C203. Conditions: Streptococcus pyogenes; read-out: MIC. Put shortly:
as §1

Values after ≈ are worked out from the molar mass of the structure shown.

On to `Nc1c(F)c(N2CCNCC2)c(Cl)c2c1c(=O)c(C(=O)O)cn2C1CC1`, for which the MIC in assay [1] is 1 µg/mL (≈ 2.63 µM); with Enterobacter cloacae, 0.025 µg/mL (≈ 0.0657 µM); with Escherichia coli [2] it was 0.025 µg/mL (≈ 0.0657 µM); in the assay with Klebsiella pneumoniae it was 0.05 µg/mL (≈ 0.131 µM); in the assay on Pseudomonas aeruginosa, 0.8 µg/mL (≈ 2.1 µM); in the assay on Bacteria [9], 0.1 µg/mL (≈ 0.263 µM). The MIC in the assay on Staphylococcus aureus [10] was found to be 0.1 µg/mL (≈ 0.263 µM); in the assay on Streptococcus pneumoniae, 0.1 µg/mL (≈ 0.263 µM); in the assay with Enterococcus faecalis, 0.1 µg/mL (≈ 0.263 µM); in the assay with Staphylococcus aureus [11], 0.025 µg/mL (≈ 0.0657 µM); in the assay with Streptococcus pyogenes [12] it was 0.2 µg/mL (≈ 0.525 µM). The ED50 turned out to be 2 mg/kg with Escherichia coli [3], 0.5 mg/kg in the assay with Escherichia coli [4], 26 mg/kg with Streptococcus pyogenes [7] and 10 mg/kg in the assay with Streptococcus pyogenes [8]. The Geometric mean MIC over Gram-negative bacteria (µg/mL) in the assay with Bacteria [5] amounted to 0.076. Also, the “Geometric mean MIC over Gram-positive bacteria (µg/mL)” value with Bacteria [6] worked out at 0.087.
With `CC1CN(c2cc3c(cc2F)c(=O)c(C(=O)O)cn3C2CC2)CC(C)N1` (stereo not drawn), the MIC in assay [1] was determined as 1 µg/mL (≈ 2.78 µM); in the assay with Enterobacter cloacae, 0.025 µg/mL (≈ 0.0696 µM); in the assay on Escherichia coli [2] it was 0.025 µg/mL (≈ 0.0696 µM); in the assay with Klebsiella pneumoniae, 0.05 µg/mL (≈ 0.139 µM); with Pseudomonas aeruginosa, 0.4 µg/mL (≈ 1.11 µM); in the assay on Bacteria [9] it was 0.2 µg/mL (≈ 0.556 µM). Further, the MIC with Staphylococcus aureus [10] stood at 0.2 µg/mL (≈ 0.556 µM); in the assay with Streptococcus pneumoniae, 0.2 µg/mL (≈ 0.556 µM); in the assay on Enterococcus faecalis it was 0.2 µg/mL (≈ 0.556 µM); in the assay with Staphylococcus aureus [11], 0.05 µg/mL (≈ 0.139 µM); with Streptococcus pyogenes [12] it was 0.2 µg/mL (≈ 0.556 µM). Besides, the ED50 in the assay on Escherichia coli [3] was 0.7 mg/kg; in the assay with Escherichia coli [4], 0.4 mg/kg; in the assay with Streptococcus pyogenes [7], 15 mg/kg; in the assay on Streptococcus pyogenes [8], 12 mg/kg. The Geometric mean MIC over Gram-negative bacteria (µg/mL) in the assay on Bacteria [5] turned out to be 0.076. Also, the “Geometric mean MIC over Gram-positive bacteria (µg/mL)” value in the assay on Bacteria [6] came out at 0.15.
Turning to `CC1CN(c2c(F)cc3c(=O)c(C(=O)O)cn(C4CC4)c3c2Cl)CCN1` (stereo not drawn), the MIC in [1] was 2.5 µg/mL (≈ 6.58 µM); in the assay with Enterobacter cloacae it was 0.025 µg/mL (≈ 0.0658 µM); with Escherichia coli [2], 0.025 µg/mL (≈ 0.0658 µM); in the assay with Klebsiella pneumoniae it was 0.05 µg/mL (≈ 0.132 µM); with Pseudomonas aeruginosa, 0.8 µg/mL (≈ 2.11 µM); in the assay on Bacteria [9] it was 0.2 µg/mL (≈ 0.527 µM). The MIC with Staphylococcus aureus [10] stood at 0.2 µg/mL (≈ 0.527 µM); in the assay with Streptococcus pneumoniae, 0.2 µg/mL (≈ 0.527 µM); with Enterococcus faecalis, 0.2 µg/mL (≈ 0.527 µM); in the assay on Staphylococcus aureus [11] it was 0.05 µg/mL (≈ 0.132 µM); with Streptococcus pyogenes [12], 0.2 µg/mL (≈ 0.527 µM). The ED50 with Escherichia coli [3] was 0.6 mg/kg; in the assay with Escherichia coli [4], 0.2 mg/kg; in the assay on Streptococcus pyogenes [7] it was 6 mg/kg; with Streptococcus pyogenes [8], 3 mg/kg. Also, the Geometric mean MIC over Gram-negative bacteria (µg/mL) in the assay with Bacteria [5] amounted to 0.087. For the same molecule, the “Geometric mean MIC over Gram-positive bacteria (µg/mL)” value with Bacteria [6] was determined as 0.15.
As for `CC1CN(c2cc3c(cc2F)c(=O)c(C(=O)O)cn3C2CC2)CCN1` (stereo not drawn), the MIC in assay [1] was determined as 0.5 µg/mL (≈ 1.45 µM); in the assay with Enterobacter cloacae, 0.025 µg/mL (≈ 0.0724 µM); in the assay on Escherichia coli [2] it was 0.025 µg/mL (≈ 0.0724 µM); in the assay on Klebsiella pneumoniae it was 0.05 µg/mL (≈ 0.145 µM); with Pseudomonas aeruginosa, 0.4 µg/mL (≈ 1.16 µM); with Bacteria [9], 0.1 µg/mL (≈ 0.29 µM). In addition, the MIC in the assay on Staphylococcus aureus [10] was 0.4 µg/mL (≈ 1.16 µM); in the assay with Streptococcus pneumoniae it was 0.2 µg/mL (≈ 0.579 µM); with Enterococcus faecalis, 0.4 µg/mL (≈ 1.16 µM); in the assay on Staphylococcus aureus [11] it was 0.1 µg/mL (≈ 0.29 µM); in the assay with Streptococcus pyogenes [12], 0.2 µg/mL (≈ 0.579 µM). Further, the ED50 was 1 mg/kg with Escherichia coli [3], 0.4 mg/kg with Escherichia coli [4], 39 mg/kg in the assay on Streptococcus pyogenes [7] and 12 mg/kg with Streptococcus pyogenes [8]. For the same molecule, the Geometric mean MIC over Gram-negative bacteria (µg/mL) in the assay with Bacteria [5] was 0.066. Besides, in the assay with Bacteria [6], the “Geometric mean MIC over Gram-positive bacteria (µg/mL)” value is 0.23.
For `CCNCC1CCN(c2cc3c(cc2F)c(=O)c(C(=O)O)cn3C2CC2)C1` (stereo not drawn), the MIC in assay [1] amounted to 1 µg/mL (≈ 2.68 µM); with Enterobacter cloacae it was 0.4 µg/mL (≈ 1.07 µM); in the assay with Escherichia coli [2] it was 0.2 µg/mL (≈ 0.536 µM); in the assay on Klebsiella pneumoniae it was 0.2 µg/mL (≈ 0.536 µM); in the assay on Pseudomonas aeruginosa, 1.6 µg/mL (≈ 4.28 µM); in the assay on Bacteria [9], 0.8 µg/mL (≈ 2.14 µM). The MIC with Staphylococcus aureus [10] was determined as 0.4 µg/mL (≈ 1.07 µM); in the assay on Streptococcus pneumoniae, 0.2 µg/mL (≈ 0.536 µM); with Enterococcus faecalis it was 0.2 µg/mL (≈ 0.536 µM); with Staphylococcus aureus [11] it was 0.013 µg/mL (≈ 0.0348 µM); in the assay with Streptococcus pyogenes [12], 0.05 µg/mL (≈ 0.134 µM). Besides, the ED50 in the assay on Escherichia coli [3] amounted to 35 mg/kg; with Escherichia coli [4], 2 mg/kg. Moreover, in the assay with Bacteria [5], the Geometric mean MIC over Gram-negative bacteria (µg/mL) came to 0.46. Further, in the assay with Bacteria [6], the “Geometric mean MIC over Gram-positive bacteria (µg/mL)” value worked out at 0.1.
With `NC1CCN(c2cc3c(c(O)c2F)c(=O)c(C(=O)O)cn3C2CC2)C1` (stereo not drawn), the MIC in assay [1] was 1 µg/mL (≈ 2.88 µM); with Enterobacter cloacae it was 0.025 µg/mL (≈ 0.072 µM); with Escherichia coli [2], 0.013 µg/mL (≈ 0.0374 µM); in the assay with Klebsiella pneumoniae it was 0.025 µg/mL (≈ 0.072 µM); with Pseudomonas aeruginosa, 0.2 µg/mL (≈ 0.576 µM); with Bacteria [9], 0.05 µg/mL (≈ 0.144 µM). Moreover, the MIC with Staphylococcus aureus [10] stood at 0.1 µg/mL (≈ 0.288 µM); in the assay on Streptococcus pneumoniae it was 0.05 µg/mL (≈ 0.144 µM); in the assay with Enterococcus faecalis, 0.2 µg/mL (≈ 0.576 µM); with Staphylococcus aureus [11], 0.013 µg/mL (≈ 0.0374 µM); in the assay on Streptococcus pyogenes [12] it was 0.1 µg/mL (≈ 0.288 µM). Moreover, the ED50 in the assay with Escherichia coli [3] was 3 mg/kg; with Escherichia coli [4], 0.4 mg/kg. For the same molecule, the Geometric mean MIC over Gram-negative bacteria (µg/mL) with Bacteria [5] was 0.038. The “Geometric mean MIC over Gram-positive bacteria (µg/mL)” value in the assay with Bacteria [6] was 0.066.
